≈ marks a conversion by molar mass, not a printed value.
How the values were obtained:
[1] = Thermodynamic solubility of the compound in pH 6.8 phosphate buffer after 24 hrs by HPLC analysis; type: physicochemical; conditions: read-out: Therm_solubility
In short: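 Excess solid in pH 6.8 phosphate buffer was shaken 24 h at 25 °C and centrifuged (3000 and 11000 rpm, 10 min). Supernatant was diluted in 50% aqueous acetonitrile and quantified by reversed-phase HPLC (0.1% phosphoric acid/acetonitrile, 40 °C column, UV 210 nm).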

[2] = target: T1, Glucose-dependent insulinotropic receptor (Homo sapiens, UniProt Q8TDV5); assay: Agonist activity at human GPR119 expressed in Flp-In-T-Rex-HEK293 cells assessed as stimulation of cAMP level measured after 30 mins by HTRF assay; type: functional, cell-based
T1 sequence (Q8TDV5 whole entry): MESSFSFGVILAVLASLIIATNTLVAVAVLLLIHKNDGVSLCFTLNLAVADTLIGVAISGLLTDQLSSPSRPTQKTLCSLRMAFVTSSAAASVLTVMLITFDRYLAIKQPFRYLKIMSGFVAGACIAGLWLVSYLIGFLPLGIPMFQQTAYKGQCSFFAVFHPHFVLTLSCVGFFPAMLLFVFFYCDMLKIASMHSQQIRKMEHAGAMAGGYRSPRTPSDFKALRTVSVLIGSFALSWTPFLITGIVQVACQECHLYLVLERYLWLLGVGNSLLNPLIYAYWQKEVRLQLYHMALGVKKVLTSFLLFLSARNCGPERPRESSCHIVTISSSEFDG
In short: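 Flp-In-T-Rex-HEK293 cells overexpressing human GPR119 were induced with tetracycline for 24 h, then seeded at 5000 cells/well in DMEM with 1 mM IBMX and 0.01% BSA. Cells were exposed to compound for 30 min at 37 °C, and cAMP was read by HTRF (HiRange kit). Basal cAMP was subtracted, and EC50 is the concentration giving 50% of maximal response on dose-response curves.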

[3] = AUC (0 to infinity) in Sprague-Dawley rat at 10 mg/kg, po administered as single dose by LC-MS/MS analysis; type: ADME, organism-based; parameters: dose 10 mg/kg, route oral, time infinity; conditions: in vivo
In short: (§1)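 Fasted male Sprague-Dawley rats received a single dose, either 3 mg/kg iv in 20% 2-hydroxypropyl-β-cyclodextrin or 10 mg/kg orally in 0.5% methylcellulose with 0.1% Tween80. Tail-vein blood was taken at each time point and spun to plasma. Analyte was quantified by LC-MS/MS, and parameters were derived by non-compartmental analysis.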

[4] = Permeability of the compound at pH 6.2 by PAMPA; type: physicochemical; conditions: read-out: permeability
[5] = Half life in Sprague-Dawley rat at 3 mg/kg, iv administered as single dose by LC-MS/MS analysis; type: ADME, organism-based; conditions: in vivo; in short: as §1
[6] = Oral bioavailability in Sprague-Dawley rat at 10 mg/kg administered as single dose by LC-MS/MS analysis; type: ADME, organism-based; conditions: in vivo; in short: as §1
[7] = Volume of distribution at steady state in Sprague-Dawley rat at 3 mg/kg, iv administered as single dose by LC-MS/MS analysis; type: ADME, organism-based; conditions: in vivo, read-out: Vdss; in short: as §1
[8] = Drug metabolism in human liver microsomes assessed per mg protein after 15 mins; type: ADME, microsome; conditions: read-out: Drug metabolism
In short: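 Compound was incubated 15 min with human liver microsomes at 1 mg protein/mL; the value is reported as percent metabolized.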

[9] = Clearance in Sprague-Dawley rat at 3 mg/kg, iv administered as single dose by LC-MS/MS analysis; type: ADME, organism-based; conditions: in vivo; in short: as §1

| SMILES | solubility thermodynamic at 24 h [1] [µM] | EC50 [2] [nM] | also measured |
| --- | --- | --- | --- |
| CCNC(=O)c1ccc(-c2cc3nnn(C4CCN(c5ncc(CC)cn5)CC4)c3cn2)c(C)c1 | < 0.09 | 19 | – |
| CC(C)OC(=O)N1CCC(n2nnc3cc(-c4cc(F)c(C(=O)N5CCCC5)cc4F)ncc32)CC1 | 15.9 (≈ 7.93 µg/mL) | 65 | AUC(0-inf) [3]: 1030 ng·h/mL; Papp [4]: 97 ×10⁻⁶ cm/s; half-life [5]: 14.5 min; bioavailability [6]: 16.7%; Vd [7]: 0.557 L/kg; metabolised at 0.25 h [8]: 9.3%; clearance [9]: 27.2 mL/min/kg |
| CCNC(=O)c1ccc(-c2cc3nnn(C4CCN(c5ncc(CC)cn5)CC4)c3cn2)c(C(F)(F)F)c1 | 1.2 (≈ 0.629 µg/mL) | 60 | – |
| CCNC(=O)c1cc(F)c(-c2cc3nnn(C4CCN(C(=O)OC(C)C)CC4)c3cn2)cc1F | 5.5 (≈ 2.6 µg/mL) | 37 | metabolised at 0.25 h [8]: 11% |
| CC(C)(OC(=O)N1CCC(n2ncc3cc(-c4ccc(S(C)(=O)=O)cc4)ncc32)CC1)C(F)F | 0.28 (≈ 0.138 µg/mL) | – | – |
| CCc1cnc(N2CCC(n3ncc4c(C)c(-c5ccc(S(C)(=O)=O)cc5)ccc43)CC2)nc1 | – | 3420 | – |
| CC(C)NC(=O)c1cc(F)c(-c2cc3nnn(C4CCN(C(=O)OC(C)C)CC4)c3cn2)cc1F | 0.84 (≈ 0.409 µg/mL) | 33 | – |
| CCNC(=O)c1ccc(-c2cc3nnn(C4CCN(c5ncc(CC)cn5)CC4)c3cn2)cc1C(F)(F)F | 0.51 (≈ 0.268 µg/mL) | 39 | – |
| CCNC(=O)c1c(C)cc(-c2cc3nnn(C4CCN(c5ncc(CC)cn5)CC4)c3cn2)cc1C | 5.01 (≈ 2.43 µg/mL) | 27 | – |
| CC(C)OC(=O)N1CCC(n2ncc3cc(-c4ccc(S(C)(=O)=O)cc4)ncc32)CC1 | 1.51 (≈ 0.668 µg/mL) | – | – |
| CCNC(=O)c1cc(F)c(-c2cc3cnn(C4CCN(C(=O)OC(C)C)CC4)c3cn2)cc1F | 2.84 (≈ 1.34 µg/mL) | – | metabolised at 0.25 h [8]: 12.4% |
| CCc1cnc(N2CCC(n3ncc4cc(-c5ccc(S(C)(=O)=O)cc5)c(C)cc43)CC2)nc1 | – | 70 | – |
| CC(C)OC(=O)N1CCC(n2nnc3cc(-c4cc(F)c(C(=O)N5CCC5)cc4F)ncc32)CC1 | 2.7 (≈ 1.31 µg/mL) | 61 | metabolised at 0.25 h [8]: 5.4% |
| CCc1cnc(N2CCC(n3nnc4cc(-c5ccc(S(C)(=O)=O)cc5)ncc43)CC2)nc1 | 0.28 (≈ 0.13 µg/mL) | 21 | – |
| CC(C)COC(=O)N1CCC(n2ncc3cc(-c4ccc(S(C)(=O)=O)cc4)ncc32)CC1 | 1.18 (≈ 0.539 µg/mL) | – | – |
| CCNC(=O)c1cc(C)c(-c2cc3nnn(C4CCN(c5ncc(CC)cn5)CC4)c3cn2)c(C)c1 | 1.86 (≈ 0.901 µg/mL) | 83 | – |
| CCc1cnc(N2CCC(n3ncc4cc(-c5ccc(S(C)(=O)=O)cc5)ncc43)CC2)nc1 | 0.26 (≈ 0.12 µg/mL) | – | – |
| CCc1cnc(N2CCC(n3nnc4cc(-c5ccc(S(C)(=O)=O)cc5)ccc43)CC2)nc1 | < 0.13 | 31 | – |

The remaining molecules from weak to strong by EC50 [2], led by results:

| solubility thermodynamic at 24 h [1] [µM] | EC50 [2] [nM] | SMILES | also measured |
| --- | --- | --- | --- |
| 1.79 (≈ 0.842 µg/mL) | 18 | CCNC(=O)c1ccc(-c2cc3nnn(C4CCN(c5ncc(CC)cn5)CC4)c3cn2)cc1C | – |
| < 0.16 | 18 | CCNC(=O)c1ccc(-c2cc3nnn(C4CCN(c5ncc(CC)cn5)CC4)c3cn2)cc1Cl | – |
| – | 15 | CCNC(=O)c1ccc(-c2cc3nnn(C4CCN(c5ncc(CC)cn5)CC4)c3cn2)c(F)c1 | – |
| < 0.11 | 14 | CCc1cnc(N2CCC(n3ncc4cc(-c5ccc(S(C)(=O)=O)cc5)ccc43)CC2)nc1 | – |
| 0.24 (≈ 0.118 µg/mL) | 13 | CCNC(=O)c1ccc(-c2cc3nnn(C4CCN(c5ncc(CC)cn5)CC4)c3cn2)c(Cl)c1 | – |
| – | 10 | CCNC(=O)c1ccc(-c2cc3nnn(C4CCN(c5ncc(CC)cn5)CC4)c3cn2)c(F)c1F | – |
| < 0.15 | 9 | CCc1cnc(N2CCC(n3nnc4cc(-c5ccc(S(C)(=O)=O)c(F)c5)ncc43)CC2)nc1 | – |
| < 0.12 | 7 | CCc1cnc(N2CCC(n3nnc4cc(-c5ccc(S(C)(=O)=O)cc5F)ncc43)CC2)nc1 | – |
| 0.24 (≈ 0.118 µg/mL) | 2 | CCNC(=O)c1cc(F)c(-c2cc3nnn(C4CCN(c5ncc(CC)cn5)CC4)c3cn2)cc1F | – |

Source: ChEMBL document CHEMBL4052717, “Novel 3H-[1,2,3]triazolo[4,5-c]pyridine derivatives as GPR119 agonists: Synthesis and structure-activity/solubility relationships” (Bioorg Med Chem, 2017)
